Assay results pooled from the literature.
Compare with care: the assays were run in different laboratories.
Target: Serine/threonine-protein kinase DCLK3 (DCLK3, Homo sapiens, UniProt Q9C098)
One construct used (Q9C098 1-648): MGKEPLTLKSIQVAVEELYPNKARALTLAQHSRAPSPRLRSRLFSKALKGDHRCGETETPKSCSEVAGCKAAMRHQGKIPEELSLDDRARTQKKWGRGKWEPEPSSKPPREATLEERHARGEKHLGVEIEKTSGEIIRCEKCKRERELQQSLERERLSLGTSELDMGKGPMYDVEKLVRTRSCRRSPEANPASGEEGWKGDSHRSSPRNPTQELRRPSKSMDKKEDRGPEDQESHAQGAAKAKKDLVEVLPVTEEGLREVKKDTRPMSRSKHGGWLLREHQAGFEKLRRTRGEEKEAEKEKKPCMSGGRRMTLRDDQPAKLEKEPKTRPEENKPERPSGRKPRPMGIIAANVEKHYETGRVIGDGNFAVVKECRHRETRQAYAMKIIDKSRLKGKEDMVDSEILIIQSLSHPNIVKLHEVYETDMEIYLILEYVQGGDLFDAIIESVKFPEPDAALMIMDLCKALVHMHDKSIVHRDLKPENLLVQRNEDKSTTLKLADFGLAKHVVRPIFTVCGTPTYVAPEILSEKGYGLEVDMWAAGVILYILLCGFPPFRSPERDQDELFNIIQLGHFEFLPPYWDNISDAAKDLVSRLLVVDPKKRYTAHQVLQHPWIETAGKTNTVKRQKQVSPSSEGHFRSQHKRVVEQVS

| SMILES | observed | method | tested at | remaining binding [%] |
| --- | --- | --- | --- | --- |
| O=C(Nc1c[nH]nc1C(=O)NC1CCNCC1)c1cc(F)cc(F)c1 | binding | competition with immobilised ligand | 1 µM | 93 |
| O=C(NS(=O)(=O)c1ccc(NCC2CCOCC2)c([N+](=O)[O-])c1)c1ccc(N2CCN(Cc3ccc(C(F)(F)F)cc3-c3ccc(Cl)cc3)CC2)cc1Oc1cnc2[nH]ccc2c1 | cell-free assay | competition with immobilised ligand | 1 µM | 93 |
| CN(C)c1ncc(F)c(-c2cnn3ncccc23)n1 | binding | – | 1 µM | 100 |
| Cc1cnc(Nc2ccc(C(=O)N3CCC(N4CCCC4)CC3)cc2)nc1-c1cc2ccccc2s1 | binding | competition with immobilised ligand | 1 µM | 0.5 |
| CN(CCCC(F)(F)F)c1nccc(-c2cnn3ncccc23)n1 | binding | – | 1 µM | 85 |
| Nc1ncc2c(n1)-c1c([nH]c3ccc(C#CC4CC4)cc13)CCCC2 | binding | competition with immobilised ligand | 1 µM | 100 |
| N#CC1(c2ccccn2)CCN(Cc2cc(C(=O)N3CCCC3)c(=O)n3ccccc23)CC1 | cell-free assay | competition with immobilised ligand | 1 µM | 100 |
| CC1CCCN1c1nccc(-c2cnn3ncccc23)n1 (stereo not drawn) | binding | – | 1 µM | 100 |
| O=C(c1ccc(Nc2ncc(Cl)c(-c3ccc(Cl)s3)n2)cc1)N1CCC(N2CCCC2)CC1 | binding | competition with immobilised ligand | 1 µM | 14 |
| O=C(N1CCS(=O)(=O)CC1)N1C[C@H](c2ccc(OC(F)(F)F)cc2)C[C@H](c2nc(C3CC3)no2)C1 | cell-free assay | competition with immobilised ligand | 1 µM | 100 |
| C[C@@H](c1ccc(-n2cnc3c(N)ncnc32)cc1)N1CCc2nn(C)c(Cc3ccccc3)c2C1=O | binding | competition with immobilised ligand | 0.1 µM | 85 |
| N[C@H]1CCN(c2nccc(-c3cnn4ncccc34)n2)C1 | binding | – | 1 µM | 100 |
| O=C(NCCCN1CCOCC1)c1ccc(Nc2nccc(-c3cc4ccccc4s3)n2)cc1 | binding | competition with immobilised ligand | 1 µM | 0.4 |
| FC(F)(F)Oc1cccc(-c2cnc3ccc(-c4ccncc4)nn23)c1 | cell-free assay | competition with immobilised ligand | 5 µM | 100 |
| COc1ccc2c(c1)O[C@@H](c1ccc(OC)c(OC)c1)C[C@H]2NC(=O)C1(c2ccc3c(c2)OC(F)(F)O3)CC1 | cell-free assay | competition with immobilised ligand | 1 µM | 98 |
| CNC(=O)[C@@H]1CC[C@@H](n2c(-c3ccc4cnccc4c3)nc3ccc(C(=O)NCc4cccc(C(N)=O)c4)cc32)C1 | binding | competition with immobilised ligand | 1 µM | 100 |
| C[C@H]1CCN(c2nccc(-c3cnn4ncccc34)n2)C1 | binding | – | 1 µM | 93 |
| C[C@H](c1cccc(C#N)c1)n1cc(Cl)cc(C(N)=O)c1=N | cell-free assay | competition with immobilised ligand | 1 µM | 99 |
| COc1cnc(Nc2cccc(S(N)(=O)=O)c2)nc1N1CCN(c2ccccc2)CC1 | binding | competition with immobilised ligand | 1 µM | 71 |
| COc1ccnn2ncc(-c3ccnc(N(C)C)n3)c12 | binding | – | 1 µM | 100 |
| CN([C@@H]1CCc2c(CC(=O)O)c3ccccc3n2C1)S(=O)(=O)c1ccc(F)cc1 | cell-free assay | competition with immobilised ligand | 1 µM | 99 |
